From PMC9393037 (International Journal of Nanomedicine, 2022)

Assays:
MCAO mice [1] = assay: MCAO model: Nissl, TUNEL and LC3 immunofluorescence staining of brain sections; type: in vivo, C57BL/6 mice; conditions: i.v. for 7 days
[2] = Tissue distribution and targeting evaluation after i.v. administration to mice; type: in vivo, ICR mice; conditions: for Cmax: male, ICR, mouse, iv, 2.8 mg/kg
Summary of the method: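 Male ICR mice (6-8 weeks, 27-28 g) received 2.8 mg/kg i.v. as free compound or micelles. Four mice were killed per time point (0.17, 0.5, 1, 2 h), and heart, liver, lung, kidney and brain were collected. Tissues were rinsed, weighed, homogenised in cold saline (1:2 w/v), centrifuged, and supernatants assayed by LC-MS/MS.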

MCAO mice [3] = assay: MCAO model: behavioural tests; type: in vivo, C57BL/6 mice; conditions: i.v. for 7 days, seventh day after the operation
Summary of the method: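 Male C57BL/6 mice (6-8 weeks, 24-26 g), four per group, were anaesthetised with 5% chloral hydrate i.p. The right CCA/ECA/ICA were exposed, and a monofilament was placed and removed after 1 h for reperfusion; sham mice had no monofilament. Dosing was i.v. for 7 days: free compound 3 mg/kg, micelles 1 or 3 mg/kg, edaravone 3 mg/kg. A blinded investigator scored Longa on days 1 and 7.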

[4] = Pharmacokinetics after single i.v. administration to rats; type: in vivo, Sprague Dawley rats
Summary of the method: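 Male Sprague Dawley rats (7-9 weeks, 240-260 g), six per group, were fasted overnight. Each received one tail-vein dose of 2 mg/kg as free compound (saline with 30% propylene glycol) or micelles. Jugular blood was drawn into heparinised tubes at 0.03–8 h, and plasma was separated at 4 ℃. Samples were quantified by validated LC-ESI-MS/MS, and PK parameters were calculated; mean ± SD.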

In vitro release study = type: physicochemical; conditions: PBS pH = 7.4 and pH = 5, 1% SDS, 37 ℃
Summary of the method: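 Test compound-loaded micelles or free test compound were placed in a pre-soaked dialysis bag (MWCO 500) immersed in PBS containing 1% (w/v) SDS at pH 7.4 or pH 5. Bags were shaken at 200 rpm at 37 ℃. Outside medium was sampled at 0.5, 1, 2, 4, 6, 8, 12, 24 and 48 h and replaced with fresh PBS. Cumulative release was tracked.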

[5] = Sprague Dawley, rat, plasma, iv, 2 mg/kg

Cmax ([2]; brain): 21.7 ± 3.45 ng/g | Cmax ([2]; heart): 69.2 ± 10.5 ng/g | Cmax ([2]; kidney): 713 ± 35 ng/g | Cmax ([2]; liver): 574 ± 137 ng/g | Cmax ([2]; lung): 179 ± 31.4 ng/g | detectability of ISL in tissues 1 h after administration ([2]; mice, i.v. 2.8 mg/kg, 1 h): could not be detected | AUC ([2]; mice, i.v. 2.8 mg/kg, Brain): 8.34 ± 0.61 ng·h/g | AUC ([2]; mice, i.v. 2.8 mg/kg, Heart): 18.66 ± 2.11 ng·h/g | AUC ([2]; mice, i.v. 2.8 mg/kg, Kidney): 174.7 ± 9.70 ng·h/g | AUC ([2]; mice, i.v. 2.8 mg/kg, Liver): 207.70 ± 28.50 ng·h/g | AUC ([2]; mice, i.v. 2.8 mg/kg, Lung): 55.24 ± 6.28 ng·h/g | AUC(0-inf) [4, 5]: 373 ± 106 ng·h/mL | AUC(0-t) [4, 5]: 307 ± 92.5 ng·h/mL | MRT last [4, 5]: 10.2 ± 1.8 min | clearance [4, 5]: 96.3 mL/min/kg | detectability of ISL in plasma over time ([4]; rats, single i.v. 2 mg/kg): could not be detected after 2 hours | CL (clearance rate) ([4]; rats, single i.v. 2 mg/kg, plasma ISL): 96.3 ± 29 mL/min/kg | cumulative release (In vitro release study; in eight hours): ~90% | cumulative release (In vitro release study; within the first four hours): More than 60%
SMILES: O=C(/C=C/c1ccc(O)cc1)c1ccc(O)cc1O [ISL, (e)-1-(2,4-dihydroxyphenyl)-3-(4-hydroxyphenyl) −2-propen-1-one]
Nissl staining of neurons (Nissl bodies) (MCAO mice [1]): not significantly different from that in the model group | number of positive cells expressing the LC3 protein (MCAO mice [1]): less than that in the model group and more than that in the ISL-M group | number of positive cells stained with the TUNEL (MCAO mice [1]): less than that in the model group and more than that in the ISL-M group | neurological scores (Longa scores) compared with the MCAO model group (MCAO mice [3]): significantly decreased
